# Exocytosis inh: lytic granule exocytosis inhibition; TALL-104 LAMP-1 surface exposure, flow cytometry; cells stimulated with thapsigargin and PMA; inhibition, % at 10 µM; actives 0.66% (n = 360,000);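 active means inhibition above about 55%, limit read from the data; inconclusive means no clear call, values can overlap the other calls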
# DSG3 Ab inh: human desmoglein-3 autoantibody binding inhibition | actives 0.48% (n = 310,000) | P32926 | DSG3-coupled beads, scFv-anti-DSG3-GFP binding, flow cytometry; stronger effect = lower value | binding (percent of control), % at 10 µM;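 active means binding more than 3 SD below its plate's average and above zero; inconclusive means below that plate limit but binding exactly zero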;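 further: hits lower antibody fragment binding to DSG3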
# SENP1 inh: blocks the human SENP1 SUMO protease catalytic domain. Q9P0U3. recombinant SENP1 catalytic domain, CyPet-SUMO1-YPet FRET cleavage. inhibition, % at 10 µM. actives 0.21% (n = 360,000);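 active means inhibition at least 30% at 10 µM, raw YFP signal under a set limit, fluorescence ratio 0.5 to 1.5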;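 further: 0% = enzyme with DMSO and 100% = no enzyme wells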
# Target sequence (Q9P0U3 419-644 limits assumed): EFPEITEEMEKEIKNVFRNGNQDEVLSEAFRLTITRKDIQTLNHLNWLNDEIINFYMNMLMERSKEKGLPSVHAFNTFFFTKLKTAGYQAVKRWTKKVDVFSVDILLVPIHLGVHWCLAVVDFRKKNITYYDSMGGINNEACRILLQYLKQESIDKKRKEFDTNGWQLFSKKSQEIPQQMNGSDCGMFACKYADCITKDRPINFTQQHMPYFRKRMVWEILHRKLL
#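 Compound: 10 µM single point, 0.5% DMSO; Test system: hSENP1 catalytic domain, recombinant; Timing: 50 min reaction at room temperature; Technique: FRET, CFP and YFP emission; Control set: no-enzyme wells low, DMSO-plus-enzyme wells high control.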
# HNF4A DNA FP: change in binding of human HNF4 alpha to DNA. HNF4a-FITC DNA binding, fluorescence polarization, 1 h. activity change, % at 10 µM. actives 0.3% (n = 360,000); in the data active means activity change above about 30%, passing the limit was not always enough
# Cardio protect: myocardial damage modulation in H9c2 cells; actives 0.63% (n = 360,000); AID 588492; H9c2 cardiomyocytes, H2O2 injury protection, ATPLite, 2 h; protection from H2O2 cell death, % at 20 µM;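 active means compounds giving at least 50% protection of heart cells from peroxide-induced death in the single-dose screen, raw or plate-pattern-corrected value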;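 further: 0% = DMSO wells with peroxide and 100% = DMSO wells without peroxide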
# Myeloid diff 2: myeloid differentiation induction; ER-HoxA9 myeloid progenitors, lysozyme-GFP differentiation, flow cytometry; calls only at 10 µM; actives 1% (n = 360,000); AID 624256;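 active means normalized GFP-positive differentiation at or above the plate's own cutoff, the solvent-only control mean plus 3 SD; inconclusive means no clear call, values can overlap the other calls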;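 further: cells exposed to compound for four days before flow analysis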
# Active calls of the source: *; i = inactive; ? = inconclusive; / = not tested or not shown; + = active, no number. An excerpt weighted towards active compounds, which were near 3% of everything screened.
SMILES,Exocytosis inh,DSG3 Ab inh,SENP1 inh,HNF4A DNA FP,Cardio protect,Myeloid diff 2
COC(=O)[C@@]12C[C@@H](CC(=O)N3CCCC3)C(=O)N(Cc3ccc4c(c3)OCO4)C1=CCC(C)(C)C2,4,/,1,-2,/,i
Cc1cc(/C=N/NC(N)=S)c(C)n1-c1ccc(Br)cc1,0,104,-12,-2,-10,i
CN(C)c1ccc(C(=O)N2CCCC(CCC(=O)N3CCN(c4ccccn4)CC3)C2)cc1 (centres undefined),20,/,-1,0,-3,i
CC(C)[N+]1=C2C=CC=CC=C2SC12C([N+](=O)[O-])=CC(=[N+]([O-])[O-])C=C2[N+](=O)[O-] (centres undefined),50,66*,0,-19,5,+
NNC(=O)c1ncoc1-c1ccc(Cl)cc1,6,/,0,0,8,i
C=CCNc1nc(N)c(C(=C(C#N)C#N)c2ccc(Br)cc2)s1,30,104,-145,1,56*,i
CCOC(=O)Cc1csc(NC(=O)Cc2ccc(Cl)cc2)n1,6,120,1,3,-5,i
COc1ccccc1Oc1c(C)oc2c(CN3CCOCC3)c(O)ccc2c1=O,-3,103,-1,-1,0,i
Nc1cc2nc3ccccc3oc-2cc1=O,22,117,33*,4,-15,i
COc1ccc(NC(=O)CCn2c(=S)[nH]c3ccccc3c2=O)cc1OC,3,63*,2,2,0,i
CCOCCCn1c(C)nc2c(c1=O)c1nc3ccccc3nc1n2CCC1=CCCCC1,-2,106,-20,0,-11,i
COc1ccc(C2CC(=O)C=C3c4ccc(OC)cc4CCC32)cc1 (centres undefined),10,84*,-2,-1,-6,i
C[C@@H]1CN([C@@H](C)CO)C(=O)CCCn2nncc2CO[C@H]1CN(C)S(=O)(=O)c1ccc(F)cc1,-6,/,-1,0,0,i
CN(C)c1ccc(NC(=O)CN2CCN(CC(=O)Nc3ccc(F)cc3)CC2)cc1,-3,105,4,-1,-6,i
NNC(=O)c1sc2cc(C(F)(F)F)cnc2c1-c1cccs1,0,102,0,3,2,+
COc1ccc(OC)c(CCNC(=O)c2ccc(CS(=O)Cc3ccc(Cl)cc3)o2)c1 (centres undefined),10,103,2,4,-7,i
CC1(C)CC(=O)C(N=Nc2ccc(F)cc2)=C(O)C1,-1,100,1,0,-8,i
COc1ccc(N=Cc2cc(Cc3ccccc3Cl)cc([N+](=O)[O-])c2O)cc1OC,33,102,10,-3,76*,i
CCS(=O)(=O)Nc1ccc2[nH]c(=O)[nH]c2c1,4,97,-17,2,5,i
Cn1c(=O)c2c(nc(CN3CCN(c4ccc(F)cc4)CC3)n2CCN2CCOCC2)n(C)c1=O,-2,93,-2,75*,4,i
O=C(O)c1cccc(-n2sc3ccccc3c2=O)c1,1,61*,3,4,78*,i
CC(C)=CCC/C(C)=C/CNC(=O)C[C@H]1C[C@H](C(=O)N2CCOCC2)[C@@]2(C)c3[nH]c4cc(-c5ccco5)ccc4c3CCN2C1=O,10,100,-23,5,-11,i
NC(=O)c1ccc(NC(=O)CN2CCN(c3ccccc3)CC2)cc1,2,121,2,3,-3,i
COc1ccc(OC)c(Nc2nc(N)c([N+](=O)[O-])c(N3CCOCC3)n2)c1,-6,?,1,4,52*,i
O=C(c1cc(F)ccc1F)N1CCC(N2CCC(C(=O)N3CCCC3)CC2)CC1,0,108,-24,4,-1,+
SMILES,Exocytosis inh,DSG3 Ab inh,SENP1 inh,HNF4A DNA FP,Cardio protect,Myeloid diff 2
O=C(O)c1cnc2[nH]c3ccccc3n2c1=O,1,97,1,-2,4,i
C[C@]12c3[nH]c4cc(-c5ccco5)ccc4c3CCN1C(=O)[C@@H](CC(=O)NCc1cccc(C(F)(F)F)c1)C[C@@H]2C(=O)N1CCCCC1,4,98,-42,0,-16,i
CN(C)S(=O)(=O)c1ccc2[nH]cc(/C=C/c3nc4ccccc4c(=O)n3-c3ccccc3)c2c1,2,100,-27,1,66*,i
CCOC(=O)C1(Cc2cccc(Cl)c2)CCCN(C(=O)c2ccc(C)nc2)C1 (centres undefined),-6,67*,2,1,3,i
Cc1ccc2oc(-c3ccc(NC(=O)CC(C)C)cc3)nc2c1,4,-15*,0,-4,-13,i
CC(C)(C)NS(=O)(=O)c1ccc(NC(=O)c2cc(-c3ccccc3)nc3ccccc23)cc1,3,65*,-1,0,13,i
Cc1ccc(NC(=O)CCC(=O)Nc2nnc(C3CCCCC3)s2)cc1,-8,104,2,-3,1,+
Cc1nn(C)cc1C(C(=O)NC1CCCCC1)N(C(=O)Cc1cccs1)c1ccc(Cl)cc1 (centres undefined),-1,98,0,-2,55*,i
Cc1cc(C(=O)NCc2ccc(F)cc2)c2ccccc2n1,-9,109,0,1,4,i
CCCCn1c(N)c(N(CC(C)C)C(=O)CSC(C)C(=O)Nc2cc(C)on2)c(=O)[nH]c1=O (centres undefined),5,99,-8,5,3,i
CCOc1ccc(NC(=O)/C(C#N)=C/c2ccc(N3CCCC3)c(C)c2)cc1,2,153,-27,74,-32,+
CC1CC=CCC1(CO)CO (centres undefined),-5,93,1,1,2,i
Cc1ccc(S(=O)(=O)N(CC(=O)NCCC2=CCCCC2)Cc2ccccc2)cc1,1,107,2,-3,-13,+
CC(=O)Nc1ccc(S(=O)(=O)c2ccc(C)cc2)cc1,0,105,4,34*,-1,i
Cc1csc(=O)n1CCC(=O)OCC(=O)Nc1cccc(C#N)c1,-2,97,1,0,-1,i
COc1ccc(CC(N)c2csc(Nc3cc(NCCCO)ncn3)n2)cc1 (centres undefined),7,/,-11,6,14,+
CCOC(=O)C1=C(C)N=c2s/c(=C\c3ccc(C(=O)O)cc3)c(=O)n2C1c1ccc(F)cc1 (centres undefined),0,78,13,3,1,i
NS(=O)(=O)c1ccc(N=Nc2c(O)ccc3ccccc23)cc1,4,71*,4,2,-3,?
CC(=O)N(C)c1cccc([N+](=O)[O-])c1,-2,88,-1,-3,0,i
